# Measurements reported in the RNAGym collection of RNA variant scans (doi:10.1126/science.aae0568).
# Variants at the floor of the assay were thinned out.
# B1: tRNA (parent)
# chain: GUUCCGUUGGCGUAAUGGUAACGCGUCUCCCUCCUAAGGAGAAGACUGCGGGUUCGAGUCCCGUACGGAACG
# Variants of: B1
# Experiment: yeast fitness relative to wild type (ratio to wild type); higher = fitter; tRNA-Arg(CCU), competitive growth, 37 C, YPD
# In short: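 Variants of the tRNA-Arg(CCU) gene, chemically synthesised with a 3% per-site mutation rate at 69 sites, were placed at the native genomic locus in Saccharomyces cerevisiae. The pooled strains were competed in YPD at 37°C for 24 hours in six parallel replicates. Gene amplicons from the start population and from each end population were read by 100-nucleotide paired-end sequencing. Darwinian fitness relative to wild type came from changes in genotype frequencies; genotypes needed ≥ 100 starting reads, and estimates < 0.5 were set to 0.5.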
row,Variant,yeast fitness
1,GUUCCGUUGGCGUAAUGGUAACGUGUCUCCCGCCUAAGGAGAAGACUGCGAGUUCGAGUCCCGUACGGAACG [C24U U32G G51A],≤ 0.5
2,GUUCCGUUGGCGUAAUGGUAACGCAUCUCCCUCCUUAGGAGAAGCCUGCGGGUACGAGUCCCGUACGGAACG [G25A A36U A45C U54A],≤ 0.5
3,GUUCCGUUGGCGUAAUGGUAACGUGUCUCCCUCCUAAGGAGAAGACCGCGGGUUCGAGCCCCGUACGGUACG [C24U U47C U59C A69U],≤ 0.5
4,GUUCCGUUGGCGUAAUGGUAACGCAUCUCCCUCCUAAGGAGAAGACUGCGGGUUCGAGUCCCGUACGGAUCG [G25A A70U],1.01
5,GUUCCGUUGGCGUAAUGGUAACGCAUCUCCCUCCUAAGGAGAAGACUGCGGGUUCGAGUCCCGUACGGAGCG [G25A A70G],1.04
6,GUUCCGUUGGCGUAAUGGUAACGCAUCUCCCUCCUAAGGAGAGGUUUGCGGGUUCGAGUCCCGUACGGAACG [G25A A43G A45U C46U],≤ 0.5
7,GUUCCGUUGGCGUAAUGGUAACGCAUCUCCCUCCUAAGGAGAAGGCUGCGGAUACGAGUCCCGUACGGAACG [G25A A45G G52A U54A],≤ 0.5
8,GUUCCGUUGGCGUAAUGGUAACGUGUCUCCCUCCUAAGGAGAAGACUGCGGGUUCGAGAGCCGUACGGAACG [C24U U59A C60G],0.754
9,GUUCCGUUGGCGUAAUGGUAACGCAUUUCCCUCCUAAGGAGAAGACUGCGGGUUCGAGUCCCGUACGGAACG [G25A C27U],0.901
10,GUUCCGUUGGCGUAAUGGUAACGUGUCUCCCUCCUAAGGAGAAGACUGCGGGCUUGAGUCCCGUACGGAACG [C24U U53C C55U],≤ 0.5
11,GUUCCGUUGGCGUAAUGGUAACGCAUCUCCCUCCUAUGGAGAAGACUGCGGGUACGAGUCCCGUACGGAACG [G25A A37U U54A],≤ 0.5
12,GUUCCGUUGGCGUAAUGGUAACGUGACGCCCUCCUAAGGAGAAGACUGCGGAUUCGAGUCCCGUACGGAACG [C24U U26A U28G G52A],≤ 0.5
13,GUUCCGUUGGCGUAAUGGUAACGCAUCUCCCUCCUAAGGAGAAGACUGCGGGUUCGAGUCCCGUGCGGAACG [G25A A65G],0.956
14,GUUCCGUUGGCGUAAUGGUAACGCAUCUCCCUCCUAAGGAGAAGACUGCGGGUUCGAGUCCCGUCCGGAACG [G25A A65C],1.01
15,GUUCCGUUGGCGUAAUGGUAACGCAUCUCCCUCCUAAGGCGAAGACUGCGGGUUCGAGUCCCGUCCGGAACG [G25A A40C A65C],0.739
16,GUUCCGUUGGCGUAAUGGUAACGUGUCUCCCUCCUAAGGAGAAGACCGCGGGUUCGAGUCCCAUACGGAACG [C24U U47C G63A],0.829
17,GUUCCGUUGGCGUAAUGGUAACGCAUCUCCCUCCUACGGAGAAGACUGCGGGUUCGAGUCUCGUACGGAACG [G25A A37C C61U],0.572
18,GUUCCGUUGGCGUAAUGGUAACGCAUCUCCCUCCUACGGAGAAGACUGCGCGUUCGGGUCCCGUACGGAACG [G25A A37C G51C A57G],≤ 0.5
19,GUUCCGUUGGCGUAAUGGUAACGCAUCUCCCUCCUAAGGCGAAGAUUGCGGGUUCGAGUCCCGUACGGAACG [G25A A40C C46U],0.978

row,Variant,yeast fitness
1,GUUCCGUUGGCGUAAUGGUAACGUGCCUCCCUCCUAAGGAGAAGACUGCGGGUUCGUGUCCCGUACGGAACG [C24U U26C A57U],≤ 0.5
2,GUUCCGUUGGCGUAAUGGUAACGUGUCCCCCUCCUAGGGAGAAGACUGCGGGUUCGAGUCCUGUACGGAACG [C24U U28C A37G C62U],≤ 0.5
3,GUUCCGUUGGCGUAAUGGUAACGCAUCUCCCUCCUAUGGCGAAGACUGCGGGUUCGAGUCCCGUACGGAACG [G25A A37U A40C],0.68
4,GUUCCGUUGGCGUAAUGGUAACGCAUCUCCCUCCUAAGGAGAAGCCUGCGGGUUCGAGUCCCGUAUCGAACG [G25A A45C C66U G67C],0.608
5,GUUCCGUUGGCGUAAUGGUAACGCAUCUCCCUCCUAAGGAGACGACUGCGGGUUCGAGUCCCCUACAGAACG [G25A A43C G63C G67A],≤ 0.5
6,GUUCCGUUGGCGUAAUGGUAACGCAUUUCCCUCGUAAGGAGAAGACUGCGGGUUCGAGUCCCGUACGGAACG [G25A C27U C34G],0.748
7,GUUCCGUUGGCGUAAUGGUAACGCAUCUCCCUCCUAAGGAGCAGACUGCGGGUUCGAGUCCCGUACGGAACG [G25A A42C],0.868
8,GUUCCGUUGGCGUAAUGGUAACGCAUCUCCCUCCUACGGAGAAGACUGCGGGUUCGAGUCCCGUACGUAACG [G25A A37C G68U],0.702
9,GUUCCGUUGGCGUAAUGGUAACGCAUCUCCCUCCUAAGGAGUAGACUGCGGGUUCGAGUCCCGUCCUGAACG [G25A A42U A65C G67U],≤ 0.5
10,GUUCCGUUGGCGUAAUGGUAACGUGUCCCCCUCCUAAGGCGAAGACUGCGGGUUCGAGUCCCGUACGGCACG [C24U U28C A40C A69C],≤ 0.5
11,GUUCCGUUGGCGUAAUGGUAACGCAUCUCCCUCCUAAGGAGACGACUGCGGGUUCGAGUCCCGUACGGACCG [G25A A43C A70C],0.824
12,GUUCCGUUGGCGUAAUGGUAACGUGUCUCCCUCCCAAGGAGAAGACUGCGGGUUCGAGUCCCGUACGGACCG [C24U U35C A70C],0.671
13,GUUCCGUUGGCGUAAUGGUAACGCAUCUACCUCCUAAGGAGGAGACUGCGGGUUCGAGUCCCGUACGGAACG [G25A C29A A42G],≤ 0.5
14,GUUCCGUUGGCGUAAUGGUAACGUGUCUCCCUCCCAACGAGAAGACUGCGGGUUCGAGUCCUGUACGGGACG [C24U U35C G38C C62U A69G],0.723
15,GUUCCGUUGGCGUAAUGGUAACGUGUCUCCCCCCUAAGGAGAAGAAUGCGGGUUCGAGUCCCGUACGGAACG [C24U U32C C46A],0.967
16,GUUCCGUUGGCGUAAUGGUAACGCAUCUCCCUCCUAAGGAGAAGUCUGCGGGUCCGACUCCCGUACGGAACG [G25A A45U U54C G58C],0.596
17,GUUCCGUUGGCGUAAUGGUAACGCAUCUCCCUCCUAAGGAGAGGACUCCGGGUUCGAGUCCCGUACGGAACG [G25A A43G G48C],0.573
18,GUUCCGUUGGCGUAAUGGUAACGCAUCUCCCUCCUAAGGAGAAGGUUGCGGGUUCGAGUCCCGUACGGAACG [G25A A45G C46U],0.731
